ChEMBL document CHEMBL5620363, “HIV-1 protease inhibitors with a P1 phosphonate modification maintain potency against drug-resistant variants by increased interactions with flap residues” (Eur J Med Chem, 2023)

Legend:
[1] = test system: Human immunodeficiency virus 1; assay: (§1) Antiviral activity against drug-resistant HIV-1 harboring protease L10F/L33F/M46I/I47V/I50V/F53L/L63P/A71V/L76S/V82I/I85V/L89I mutant infected in human TZM-bl cells using virus particles harvested from 24 hrs drug-treated human CEM cells infected with virus assessed as reduction in viral infection measured after 48 hrs in TZM-bl cells by Firefly luciferase based assay; format: functional, organism-based; conditions: Human immunodeficiency virus 1, TZM-bl
[2] = test system: Human immunodeficiency virus 1; assay: Selectivity ratio of EC50 for drug-resistant HIV-1 harboring protease L10F/V11I/I13V/V32I/L33F/K43T/M46L/I54L/A71V/V82I/I84V/L89M/T91S/Q92R mutant infected in human TZM-bl cells to EC50 for wild-type HIV-1 NL4-3 infected in human TZM-bl cells; format: functional
[3] = test system: Human immunodeficiency virus 1; assay: as §1, with “RT mutation/protease I13V/G16E/V32I/L33F/K45I/M46I/A71V/L76V/V82F/I84V” for “protease L10F/L33F/M46I/I47V/I50V/F53L/L63P/A71V/L76S/V82I/I85V/L89I”; format: functional, organism-based; conditions: Human immunodeficiency virus 1, TZM-bl
Outline: (§2)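 Virus stocks grown by infecting 3 × 10^6 CEM cells with virus at 37 °C for 2–3 h, then RPMI with medium changes every 48 h until CPE. Infected CEM cells plated onto five-fold serial inhibitor dilutions in RPMI (top 100 μM).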

[4] = test system: Human immunodeficiency virus 1; assay: as §1, with “L10F/V11I/I13V/V32I/L33F/K43T/M46L/I54L/A71V/V82I/I84V/L89M/T91S/Q92R” for “L10F/L33F/M46I/I47V/I50V/F53L/L63P/A71V/L76S/V82I/I85V/L89I”; format: functional, organism-based; conditions: Human immunodeficiency virus 1, TZM-bl; outline: as §2
[5] = test system: Human immunodeficiency virus 1; assay: as §1, with “L10F/I13V/L33F/K45R/M46I/I47V/I50V/F53L/I54L/I66F/A71V/T74A/L76S/V82I” for “L10F/L33F/M46I/I47V/I50V/F53L/L63P/A71V/L76S/V82I/I85V/L89I”; format: functional, organism-based; conditions: Human immunodeficiency virus 1, TZM-bl; outline: as §2
[6] = test system: Human immunodeficiency virus 1; assay: as §1, with “L10F/I15V/M46I/I47V/I50V/F53L/A71V/V82I/I84V/L89T” for “L10F/L33F/M46I/I47V/I50V/F53L/L63P/A71V/L76S/V82I/I85V/L89I”; format: functional, organism-based; conditions: Human immunodeficiency virus 1, TZM-bl; outline: as §2
[7] = test system: Human immunodeficiency virus 1; assay: Selectivity ratio of EC50 for drug-resistant HIV-1 harboring protease L10F/I13V/L33F/K45R/M46I/I47V/I50V/F53L/I54L/I66F/A71V/T74A/L76S/V82I mutant infected in human TZM-bl cells to EC50 for wild-type HIV-1 NL4-3 infected in human TZM-bl cells; format: functional
[8] = test system: Human immunodeficiency virus 1; assay: Selectivity ratio of EC50 for drug-resistant HIV-1 harboring protease L10F/L33F/M46I/I47V/I50V/F53L/L63P/A71V/L76S/V82I/I85V/L89I mutant infected in human TZM-bl cells to EC50 for wild-type HIV-1 NL4-3 infected in human TZM-bl cells; format: functional
[9] = test system: Human immunodeficiency virus 1; assay: Selectivity ratio of EC50 for drug-resistant HIV-1 harboring RT mutation/protease I13V/G16E/V32I/L33F/K45I/M46I/A71V/L76V/V82F/I84V mutant infected in human TZM-bl cells to EC50 for wild-type HIV-1 NL4-3 infected in human TZM-bl cells; format: functional
[10] = test system: Human immunodeficiency virus 1; assay: Antiviral activity against DRV-resistant HIV-1 infected in human TZM-bl cells using virus particles harvested from 24 hrs drug-treated human CEM cells infected with virus assessed as reduction in viral infection measured after 48 hrs in TZM-bl cells by Firefly luciferase based assay; format: functional, organism-based; conditions: Human immunodeficiency virus 1, TZM-bl; outline: as §2
[11] = test system: Human immunodeficiency virus 1; assay: as §1, with “Gag mutation/protease I13V/G16E/V32I/L33F/K45I/M46I/A71V/L76V/V82F/I84V” for “protease L10F/L33F/M46I/I47V/I50V/F53L/L63P/A71V/L76S/V82I/I85V/L89I”; format: functional, organism-based; conditions: Human immunodeficiency virus 1, TZM-bl; outline: as §2
[12] = test system: Human immunodeficiency virus 1; assay: Selectivity ratio of EC50 for drug-resistant HIV-1 harboring Gag mutation/protease I13V/G16E/V32I/L33F/K45I/M46I/A71V/L76V/V82F/I84V mutant infected in human TZM-bl cells to EC50 for wild-type HIV-1 NL4-3 infected in human TZM-bl cells; format: functional
[13] = test system: Human immunodeficiency virus 1; assay: Selectivity ratio of EC50 for drug-resistant HIV-1 harboring protease L10F/I15V/M46I/I47V/I50V/F53L/A71V/V82I/I84V/L89T mutant infected in human TZM-bl cells to EC50 for wild-type HIV-1 NL4-3 infected in human TZM-bl cells; format: functional
[14] = test system: Human immunodeficiency virus 1; assay: Antiviral activity against wild-type HIV-1 NL4-3 infected in human TZM-bl cells using virus particles harvested from 24 hrs drug-treated human CEM cells infected with virus assessed as reduction in viral infection measured after 48 hrs in TZM-bl cells by Firefly luciferase based assay; format: functional, organism-based; conditions: Human immunodeficiency virus 1, NL4-3, TZM-bl; outline: as §2
[15] = test system: Human immunodeficiency virus 1; assay: Selectivity ratio of EC50 for DRV-resistant HIV-1 infected in human TZM-bl cells to EC50 for wild-type HIV-1 NL4-3 infected in human TZM-bl cells; format: functional

Structure (SMILES): CCC(CC)CN(C[C@@H](O)[C@H](Cc1ccccc1)NC(=O)O[C@H]1CO[C@H]2OCC[C@H]21)S(=O)(=O)c1ccc(OC)cc1
- EC50 [1]: 800 nM
- Ratio EC50 [2]: 1793
- EC50 [3]: 250 nM
- EC50 [4]: 5380 nM
- EC50 [5]: 16700 nM
- EC50 [6]: 21800 nM
- Ratio EC50 [7]: 5567
- Ratio EC50 [8]: 267
- Ratio EC50 [9]: 83
- EC50 [10]: 1600 nM
- EC50 [11]: 140 nM
- Ratio EC50 [12]: 47
- Ratio EC50 [13]: 7267
- EC50 [14]: 3 nM
- Ratio EC50 [15]: 533
